Measured values: ChEMBL document CHEMBL4382236, “Synthesis and biological evaluation of thielocin B1 analogues as protein-protein interaction inhibitors of PAC3 homodimer” (Bioorg Med Chem, 2018)

Columns and labels:
[1] = target: T1, Proteasome assembly chaperone 3 (Homo sapiens, UniProt Q9BT73); assay: Inhibition of PAC3 homodimer (unknown origin) protein-protein interaction
T1 sequence (Q9BT73 whole entry): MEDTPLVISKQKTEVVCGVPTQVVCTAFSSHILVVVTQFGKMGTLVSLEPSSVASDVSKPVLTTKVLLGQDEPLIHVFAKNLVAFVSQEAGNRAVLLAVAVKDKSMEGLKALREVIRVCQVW

[2] = target: T2, Proteasome assembly chaperone 3 (Homo sapiens) (UniProt Q9BT73); assay: (§1) Inhibition of N-terminal mKG-labeled PAC3/C-terminal mKG-labeled PAC3 homodimer (unknown origin) protein-protein interaction at 10 uM preincubated for 1 hr with protein followed by another protein addition and measured after 17 hrs by fluorescence based protein-fragment complementation assay relative to control
T2 sequence (whole entry): T1 sequence (Q9BT73 whole entry)
How it was run: (§2)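 In vitro protein-fragment complementation assay. Compounds were added as DMSO solutions at 10, 1 or 0.1 μM. The decrease in fluorescence intensity was converted to percent inhibition.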

[3] = target: T3, PAC1-PAC2 complex (Homo sapiens) (UniProt O95456+Q969U7); assay: as §1, with “PAC1/C-terminal” for “PAC3/C-terminal”, “PAC2” for “PAC3 homodimer”; assay type: protein-complex assay; how it was run: as §2
[4] = target: T3, PAC1-PAC2 complex (Homo sapiens); assay: as §1, with “PAC1/C-terminal” for “PAC3/C-terminal”, “PAC2” for “PAC3 homodimer”, “0.1” for “10”; assay type: protein-complex assay; how it was run: as §2
[5] = target: T2, Proteasome assembly chaperone 3 (Homo sapiens); assay: as §1, with “1” for “10”; how it was run: as §2
[6] = target: T3, PAC1-PAC2 complex (Homo sapiens); assay: as §1, with “PAC1/C-terminal” for “PAC3/C-terminal”, “PAC2” for “PAC3 homodimer”, “1” for “10”; assay type: protein-complex assay; how it was run: as §2
[7] = target: T2, Proteasome assembly chaperone 3 (Homo sapiens); assay: as §1, with “0.1” for “10”; how it was run: as §2
PAC1-PAC2 complex = target: T4, PAC1-PAC2 complex (Homo sapiens, UniProt O95456+Q969U7); assay: Inhibition of PAC1/PAC2 heterodimer (unknown origin) protein-protein interaction; assay type: protein-complex assay
T4 sequence (O95456 whole entry): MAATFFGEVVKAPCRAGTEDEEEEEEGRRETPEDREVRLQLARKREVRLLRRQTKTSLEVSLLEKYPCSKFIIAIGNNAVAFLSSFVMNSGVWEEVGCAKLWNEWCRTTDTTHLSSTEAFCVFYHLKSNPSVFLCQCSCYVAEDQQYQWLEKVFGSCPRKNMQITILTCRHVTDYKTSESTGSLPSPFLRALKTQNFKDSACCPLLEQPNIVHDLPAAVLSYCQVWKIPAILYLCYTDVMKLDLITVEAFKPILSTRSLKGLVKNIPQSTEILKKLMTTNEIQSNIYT
T4 sequence (Q969U7 whole entry): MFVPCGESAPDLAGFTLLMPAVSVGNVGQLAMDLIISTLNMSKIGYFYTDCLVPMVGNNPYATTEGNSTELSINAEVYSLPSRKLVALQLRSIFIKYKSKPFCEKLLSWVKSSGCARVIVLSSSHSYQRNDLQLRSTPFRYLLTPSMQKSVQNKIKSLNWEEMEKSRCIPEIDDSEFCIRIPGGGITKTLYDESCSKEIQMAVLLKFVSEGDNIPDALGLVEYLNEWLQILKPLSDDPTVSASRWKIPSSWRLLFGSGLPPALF

IC50 [1] [µM]	inhibition [2] [%]	inhibition [3] [%]	inhibition [4] [%]	inhibition [5] [%]	inhibition [6] [%]	inhibition [7] [%]	IC50 (PAC1-PAC2 complex) [µM]	SMILES
> 250	–	–	–	–	–	–	–	COc1c(C)c(OC(=O)c2c(C)c(C)c(OC(=O)C3=C(C)[C@@](C)(O)[C@@]4(O)Oc5c(C)c(OC)c(C(=O)Oc6c(C)c(C)c(C(=O)O)c(OC)c6C)c(C)c5C[C@@]4(C)C3=O)c(C)c2OC)c(C)c(C)c1C(=O)O
–	94	68	5	30	16	7	–	COc1c(C)c(OC(=O)c2c(C)c(C)c(OC/C=C/COc3c(C)c(C)c(C(=O)Oc4c(C)c(C)c(C(=O)O)c(OC)c4C)c(OC)c3C)c(C)c2OC)c(C)c(C)c1C(=O)O
–	94	69	21	17	23	4	–	COc1c(C)c(OC(=O)c2c(C)c(C)c(OC(=O)c3c(C)c(C(=O)Oc4c(C)c(C)c(C(=O)Oc5c(C)c(C)c(C(=O)O)c(OC)c5C)c(OC)c4C)c(O)c(C)c3O)c(C)c2OC)c(C)c(C)c1C(=O)O
–	85	38	9	49	2	29	–	COc1c(C)c(OC(=O)c2c(C)c(C)c(OC(=O)c3c(C)c(C(=O)Oc4c(C)c(C)c(C(=O)Oc5c(C)c(C)c(C(=O)O)c(OC)c5C)c(OC)c4C)c(OC)c(C)c3OC)c(C)c2OC)c(C)c(C)c1C(=O)O
–	53	39	5	17	17	0	–	COc1c(C)c(OC(=O)c2c(C)c(C)c(OC[C@H](O)[C@@H](O)COc3c(C)c(C)c(C(=O)Oc4c(C)c(C)c(C(=O)O)c(OC)c4C)c(OC)c3C)c(C)c2OC)c(C)c(C)c1C(=O)O
0.02	–	–	9	94	9	85	> 250	COc1c(C)c(OC(=O)c2c(C)c(C)c(OC(=O)c3c(C)c(Oc4c(C)c(C)c(C(=O)Oc5c(C)c(C)c(C(=O)O)c(OC)c5C)c(OC)c4C)c(O)c(C)c3O)c(C)c2OC)c(C)c(C)c1C(=O)O
–	34	28	5	9	16	0	–	COc1c(C)c(OC(=O)c2c(C)c(C)c(OC(=O)CCC(=O)Oc3c(C)c(C)c(C(=O)Oc4c(C)c(C)c(C(=O)O)c(OC)c4C)c(OC)c3C)c(C)c2OC)c(C)c(C)c1C(=O)O
> 250	–	–	–	–	–	–	–	COc1c(C)c(OC(=O)c2c(C)c(C)c(OC(=O)c3c(C)cc(O)c(Cc4c(C)c(C(=O)Oc5c(C)c(C)c(C(=O)Oc6c(C)c(C)c(C(=O)O)c(OC)c6C)c(OC)c5C)c(O)c(C)c4O)c3O)c(C)c2OC)c(C)c(C)c1C(=O)O

Continued, compound first:

SMILES	IC50 [1] [µM]	inhibition [2] [%]	inhibition [3] [%]	inhibition [4] [%]	inhibition [5] [%]	inhibition [6] [%]	inhibition [7] [%]	IC50 (PAC1-PAC2 complex) [µM]
COc1c(C)c(OC(=O)c2c(C)c(C)c(OC[C@@H]3OC(=O)O[C@H]3COc3c(C)c(C)c(C(=O)Oc4c(C)c(C)c(C(=O)O)c(OC)c4C)c(OC)c3C)c(C)c2OC)c(C)c(C)c1C(=O)O	–	41	49	15	5	17	2	–
COc1c(C)c(OC(=O)c2ccc(Oc3cccc(C(=O)Oc4c(C)c(C)c(C(=O)Oc5c(C)c(C)c(C(=O)O)c(OC)c5C)c(OC)c4C)c3C)cc2)c(C)c(C)c1C(=O)O	–	98	91	15	40	37	4	–
COc1c(C)c(OC(=O)c2c(C)c(C)c(OCc3cccc(COc4c(C)c(C)c(C(=O)Oc5c(C)c(C)c(C(=O)O)c(OC)c5C)c(OC)c4C)c3Br)c(C)c2OC)c(C)c(C)c1C(=O)O	–	86	57	3	38	5	26	–
COCOC(=O)c1c(C)c(C)c(OC(=O)c2c(C)c(C)c(OCc3cccc(COc4c(C)c(C)c(C(=O)Oc5c(C)c(C)c(C(=O)OCOC)c(OC)c5C)c(OC)c4C)c3Br)c(C)c2OC)c(C)c1OC	–	0	6	3	0	0	0	–
COc1c(C)c(OC(=O)c2c(C)c(C)c(OCc3cccc(COc4c(C)c(C)c(C(=O)Oc5c(C)c(C)c(C(=O)O)c(OC)c5C)c(OC)c4C)n3)c(C)c2OC)c(C)c(C)c1C(=O)O	–	88	40	9	43	5	18	–
COc1c(C)c(OC(=O)c2ccc(Oc3cccc(C(=O)Oc4c(C)c(C)c(C(=O)Oc5c(C)c(C)c(C(=O)O)c(OC)c5C)c(OC)c4C)c3)cc2)c(C)c(C)c1C(=O)O	–	99	98	9	37	35	7	–
COCOC(=O)c1c(C)c(C)c(OC(=O)c2c(C)c(C)c(OC(=O)c3c(C)c(C(=O)Oc4c(C)c(C)c(C(=O)Oc5c(C)c(C)c(C(=O)OCOC)c(OC)c5C)c(OC)c4C)c(OC)c(C)c3OC)c(C)c2OC)c(C)c1OC	–	2	1	3	5	0	12	–
COc1c(C)c(OC(=O)c2ccc(Oc3cccc(C(=O)Oc4c(C)c(C)c(C(=O)Oc5c(C)c(C)c(C(=O)O)c(OC)c5C)c(OC)c4C)c3C)c(C)c2)c(C)c(C)c1C(=O)O	–	99	89	1	34	31	19	–
COc1c(C)c(O)c(C)c(C)c1C(=O)Oc1c(C)c(C)c(C(=O)O)c(OC)c1C	–	21	11	3	9	0	11	–
